For assay [1], the system named is Canis familiaris. In words: Percentage change of the duration of action potential at 75% repolarization was measured before and after the administration at 10.0 ug/mL. In kind it is functional, Canis lupus familiaris. In short, it runs like this:
(§1)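 Canine right-ventricular Purkinje fibers (mongrel dogs 7–11 kg, thiopental-anesthetized) superfused with Tyrode's (pH 7.5, 36 °C, gassed 95% O2/5% CO2). Compounds diluted from 1 mM water stock and added cumulatively. Readings taken 20 min after solution exchange. Result given as percent change in action potential duration.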

Assay [2] has as its system Canis familiaris. In words: The percentage change of the duration of action potential at 75% repolarization was measured before and after the administration at 3.0 ug/mL. In kind it is functional, Canis lupus familiaris. The procedure, abridged:
as §1

Assay [3] concerns Canis familiaris. Description: The percentage change of the duration of action potential at 75% repolarization was measured before and after the administration at 1.0 ug/mL. In kind it is functional, Canis lupus familiaris. The procedure, abridged: as §1
The test system of assay [4] is Canis familiaris. In words: The prolongation effect of the atrial and ventricular effective refractory period was measured before and after the administration at 0.1 mg/kg. It is filed as functional, Canis lupus familiaris, Cardiac atrium. Particulars: dose 1.0 mg/kg; in the assay text read “1.0 mg/kg” for “0.1 mg/kg”. The procedure, abridged: (§2)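 In vivo, mongrel dogs of either sex (7–13 kg), anesthetized with pentobarbital sodium 30 mg/kg iv. Left femoral artery cannulated for arterial pressure, femoral vein for drug dosing. Effective refractory period measured before and after administration.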

In assay [5] the test system is Canis familiaris. In words: The prolongation effect of the atrial and ventricular effective refractory period was measured before and after the administration at 0.3 mg/kg. It is filed as functional, Canis lupus familiaris, Cardiac atrium. The procedure, abridged:
as §2

Assay [6] deals with Canis familiaris. In words: The prolongation effect of the atrial and ventricular effective refractory period was measured before and after the administration at 3 mg/kg. In kind it is functional, Canis lupus familiaris, Cardiac atrium. The procedure, abridged: as §2
For assay [7], the system named is Canis familiaris. In words: The prolongation effect of the atrial and ventricular effective refractory period was measured before and after the administration at 1 mg/kg. In kind it is functional, Canis lupus familiaris, Cardiac atrium. The procedure, abridged: as §2

Regarding `Cl.Cn1c(N2CCN(CCCOc3cccc(Cl)c3)CC2)cc(=O)n(C)c1=O`, the APD75 in assay [1] is given as 7%; in assay [2] it was 6%.
As for `Cl.Cn1c(N2CCN(CCCOc3ccc(NS(C)(=O)=O)cc3)CC2)cc(=O)n(C)c1=O`, the APD75 amounted to 1% in assay [3], 10% in assay [1] and 3% in assay [2]. Also, the values for the ERP in assay [4], in assay [5] and in assay [6] were 9.3%, 7.1% and 16.4%, respectively.
With `CO.Cl.Cn1c(N2CCN(CCCOc3cccc([N+](=O)[O-])c3)CC2)cc(=O)n(C)c1=O`, the APD75 in assay [3] came to 15%; in assay [2], 34%. Further, the ERP in assay [4] was determined as 7%.
On to `Cl.Cn1c(N2CCN(CCCOc3ccc(F)cc3)CC2)cc(=O)n(C)c1=O`, for which the APD75 is 9% in assay [3] and 13% in assay [2]. For the same compound, the ERP was 5.9% in assay [4], 5.9% in assay [5] and 11.8% in assay [6].
Consider `Cl.Cn1c(N2CCN(CCCCc3ccc([N+](=O)[O-])cc3)CC2)cc(=O)n(C)c1=O`, for which the APD75 in assay [1] came out at 25%; in assay [2], 17%.
In the case of `Cn1c(N2CCN(Cc3ccc([N+](=O)[O-])cc3)CC2)cc(=O)n(C)c1=O.O=C(O)C(=O)O`, the APD75 in assay [3] amounted to 3%; in assay [1] it was 11%; in assay [2], 7%. Also, the ERP in assay [5] was found to be 0%; in assay [7] it was 0%; in assay [6], 7%.

Values taken from ChEMBL document CHEMBL1125548, “Synthesis and pharmacological studies of N-substituted 6-[(2-aminoethyl)amino]-1,3-dimethyl-2,4(1H,3H)-pyrimidinediones, novel class III antiarrhythmic agents” (1992).
